Measurements of several laboratories.
Compare with care: the assays were run in different laboratories.
Target: Activin receptor type-1-like (ACVRL1, Homo sapiens, UniProt P37023)

O=C1NC(=O)c2cc(Nc3ccc(F)cc3)c(Nc3ccc(F)cc3)cc21 has a remaining signal of 95.9% (cell-free assay; 0.5 µM).
For CCC(=O)N[C@@H]1CC[C@H](C(=O)N(C)c2ccc(-c3nc4ccccc4o3)cc2)C1, the remaining binding was 100% (cell-free assay; competition with immobilised ligand; 1 µM).
With Nc1ncnc2occ(-c3ccc(NC(=O)Nc4cc(C(F)(F)F)ccc4F)cc3)c12 the remaining signal was 100% (cell-free assay; 20 µM).
With Cc1sc(C(=O)NC2COC2)cc1-n1cc(NC(=O)Nc2c(F)cccc2Cl)cn1 the remaining activity was 78.7% (enzyme activity; inhibitor; 10 µM).
CN1CC(Oc2cnc(C#N)cc2-c2ccn3nc(NC(=O)C4CC4)cc3c2)C1 gave an inhibition of 4% (enzyme activity; inhibitor; 1 µM).
For O=C(O)[C@@H]1[C@@H](Cn2nnc3ccccc3c2=O)CC[C@H]1C(=O)c1ccc(OCCC2CCOCC2)cc1, the remaining binding was 97% (binding; competition with immobilised ligand; 1 µM).
The remaining signal of CCN(CC)CCNC(=O)c1c(C)[nH]c(/C=C2\C(=O)Nc3ccc(F)cc32)c1C is reported as 112% (cell-free assay; 0.5 µM).
Cc1nccc(COC(=O)N2C[C@@H]3[C@@H](CNC(=O)c4ccc5[nH]nnc5c4)[C@@H]3C2)n1 gave a remaining binding of 100% (binding; competition with immobilised ligand; 1 µM).
For COc1cc(Cl)c(C(=O)N[C@@H](CN[C@H]2CC[C@@H](N)CC2)Cc2ccc(C#N)cc2)cc1-c1ccc(CN[C@H](C)c2ccc(C)cc2)o1, the remaining activity was 123% (enzyme activity; inhibitor; 1 µM).
CC(C)(O)[C@H]1CC[C@H](Nc2ccc3ncc(-c4cccc(C(F)(F)F)c4)n3n2)CC1 has a remaining activity of 66.7% (enzyme activity; inhibitor; 1 µM).
With COc1cc2c(N3CCN(C(=O)Nc4ccc(OC(C)C)cc4)CC3)ncnc2cc1OCCCN1CCCCC1 the remaining signal was 102% (cell-free assay; 0.5 µM).
For O=C(Nc1cnn(-c2csc(C(=O)NC3COC3)c2)c1)Nc1ccccc1Cl, the remaining activity was 107% (enzyme activity; inhibitor; 5 µM).
The remaining binding of CC(=O)c1c(NS(C)(=O)=O)c2cc(-c3ccc(Cl)cc3)c(-c3ccc(Cl)cc3Cl)nc2n(C)c1=O is reported as 100% (cell-free assay; competition with immobilised ligand; 1 µM).
For COc1cc(Nc2c(C#N)cnc3cc(OCCCN4CCN(C)CC4)c(OC)cc23)c(Cl)cc1Cl, the remaining signal was 67.6% (cell-free assay; 0.5 µM).
CCS(=O)(=O)c1cc2cc(C[C@](O)(CC(C)(C)c3ccc(F)cc3C(N)=O)C(F)(F)F)[nH]c2cn1 has a remaining binding of 100% (cell-free assay; competition with immobilised ligand; 1 µM).
CC(C)(C)c1nc2c(s1)c1nc(N)ncc1c1ccc(NS(=O)(=O)c3c(F)cccc3F)c(F)c12 has a remaining activity of 87% (enzyme activity; inhibitor; radiometric; 1 µM).
